Assay results taken from paper PMC7215194 (Heliyon, 2020).

Key:
A431 cells [1] = assay: TAMRA-peptides internalization assay, confocal microscopy of living cells; assay type: cell-based, human
Outline: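 A431 cells (2.5 × 10^5) were seeded in coverslip-bottom imaging dishes in DMEM with 10% FBS. After 6 h, serum-deprived medium with N-terminal 5(6)-TAMRA-labeled test peptides (20 μg/ml) was added for 5 min or overnight, with free TAMRA (1.7 μM) as control. Living cells were gently washed and imaged by confocal microscopy with a 63x objective, 561 nm laser and white light, taking z-planes every 0.8 μm.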

hepatocarcinoma cells = details: EGF-dependent vs basal EGF-independent proliferation; cited from earlier work
A431 cells [2] = assay: Artificial wound healing assay; assay type: cell-based, human; details: for effect of W-7/W-12 on cell migration in the absence of EGF: 20 μM, no EGF, time-lapse 48 h, n = 3
A431 cells [3] = assay: Cell detachment assay; assay type: cell-based, human; details: overnight with 20 μg/ml peptides or 20 μM W-7/W-12, then 1 mM EGTA, n = 3
Outline: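 A431 cells (DMEM, 2 mM L-glutamine, 10% FBS, 37 °C, 5% CO2) were seeded at 10^6 per 60 mm dish in 10% FBS. After 6 h, test peptides (20 μg/ml) or W-7/W-12 (20 μM) in DMSO were added in serum-deprived medium overnight, with 0.2–0.4% DMSO vehicle controls. Cells were then exposed to 1 mM EGTA, and detached cells in aliquots were counted in a Neubauer chamber over time. Values are mean ± SEM percent detached, n = 3.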

A431 cells [4] = assay: Anchorage-independent growth assay in soft agar; assay type: cell-based, human; details: 14 days, n = 4; for effect on size and number of colonies grown in soft agar: 20 μM W-7 or 25 μM W-12, 10% FBS, colonies >60 μm
Outline: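 A431 cells (10^5 per 60 mm dish) suspended in DMEM ± 10% (v/v) FBS with 10 mM NaOH-Hepes pH 7.5 in 0.3% agarose, layered over 0.5% agarose. Fed every 72–96 h with fresh medium ± 10 nM EGF, 20 μM W-7 or 25 μM W-12 in DMSO; vehicle 0.4% DMSO. Imaged at day 14 with a 4x objective; colonies ≥60 μm counted.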

Row | Compound | membrane blebbing (initiation of apoptosis) of treated cells (A431 cells [1]) | effect of W-7 on proliferation of hepatocarcinoma cells (hepatocarcinoma cells) | effect of W-7/W-12 on cell migration in the absence of EGF (A431 cells [2]) | effect on cell detachment with EGTA (A431 cells [3]) | effect on size and number of colonies grown in soft agar (A431 cells [4]) | delayed action of EGF on the initiation of cell migration (A431 cells [2]; 10 nM EGF, n = 9) | effect of EGF on anchorage-independent growth in soft agar (A431 cells [4]; 10 nM EGF)
1 | 5(6)-carboxytetramethylrhodamine [free TAMRA] | not observed |  |  |  |  |  | 
2 | NCCCCCCNS(=O)(=O)c1cccc2c(Cl)cccc12 [W-7, N-(6-aminohexyl)-5-chloro-1-naphthalenesulfonamide] |  | inhibits EGF-dependent but not basal EGF-independent proliferation of hepatocarcinoma cells | increased the initial migration rate of the cells, particularly with the high affinity inhibitor W-7 | only partially | strongly inhibits |  | 
3 | NCCCCNS(=O)(=O)c1ccc2ccccc2c1 [W-12, N-(4-aminobutyl)-2-naphthalenesulfonamide] |  |  | increased the initial migration rate of the cells | only partially | very low effect |  | 
4 | EGF: epidermal growth factor |  |  |  |  |  | 11.5 ± 1.4 h | particularly decreasing the size of the colonies
